Measurements taken from ChEMBL document CHEMBL5724801, “EUbOPEN Chemogenomics Library - Multiplex” (2024).
Several values for one entry are separate records, joined by “and”; a condition that tells them apart may be missing. Equal values may be shown once.

system: Fibroblast; assay: Multiplex assay against human fibroblast; assay type: toxicity, cell-based; conditions: 12 h, 1 µM, compound concentration 1 uM
How it was run: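 Live cells carried four stains from seeding: Hoechst33342, BioTracker Green Microtubule Cytoskeleton Dye, MitoTracker Red and Annexin V Alexa Fluor 680. They were imaged on a CQ1 microscope at 37°C and 5% CO2 after compound addition. Using CellPathfinder machine-learning gating, cells were split into Hoechst high-intensity objects or normal cells, normal cells into healthy, pyknosed or fragmented nuclei, and pyknosed cells into mitotic or apoptotic; tubulin, mitochondrial-mass and membrane-permeability phenotypes are per cents of healthy-nucleus cells.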

Compound | Population Apoptotic (%) | Population Fragmented Nuclei (%) | Population Healthy Nuclei (%) | Population Hoechst High Intensity Objects (%) | Population Membrane Permeable-Phenotype (%) | Population Mitochondria Different-Phenotype (%) | Population Mitotic Cells (%) | Population Normal (%) | Population Pyknosed Nuclei (%) | Population Tubulin-Different-Phenotype (%)
CN[C@@H](C)C(=O)N[C@H](C(=O)N1CCC[C@H]1C(=O)Nc1snnc1-c1ccccc1)C1CCCCC1 [GDC-0152] | 70% and 33% | 14% and 16% | 68% and 56% | 4% and 6% | 1% and 6% | 6% and 9% | 30% and 66% | 95% and 93% | 16% and 26% | 38% and 62%
CC/C(=C(\c1ccc(O)cc1)c1ccc(OCCN(C)C)cc1)c1ccccc1 [AFIMOXIFENE] | 6.78% and 3.57% | 14.83% and 6.12% | 56.94% and 79.59% | 0% | 2.52% and 2.56% | 7.56% and 8.97% | 93.22% and 96.43% | 100% | 28.23% and 14.29% | 14.29% and 22.44%
O=C(O)Cc1ccccc1Nc1c(Cl)cccc1Cl [DICLOFENAC] | 43% and 33% | 14% and 25% | 67% and 49% | 0% and 2% | 1% and 7% | 6% | 56% and 66% | 99% and 97% | 17% and 25% | 25% and 49%
c1ccc2nc(N3CCNCC3)ccc2c1 [QUIPAZINE] | 13.95% and 10% | 15.05% and 6.28% | 64.08% and 79.23% | 0% | 2.27% and 0.61% | 9.09% and 6.71% | 86.05% and 90% | 100% | 20.87% and 14.49% | 9.09% and 19.51%

same assay, conditions: 12 h, 1 µM, compound concentration 1 uM

Compound | Total Cell Count
CN[C@@H](C)C(=O)N[C@H](C(=O)N1CCC[C@H]1C(=O)Nc1snnc1-c1ccccc1)C1CCCCC1 [GDC-0152] | 127 and 121
CC/C(=C(\c1ccc(O)cc1)c1ccc(OCCN(C)C)cc1)c1ccccc1 [AFIMOXIFENE] | 209 and 196
c1ccc2nc(N3CCNCC3)ccc2c1 [QUIPAZINE] | 206 and 207

same assay, conditions: 12 h, 10 µM, compound concentration 10 uM

Compound | Population Apoptotic (%) | Population Fragmented Nuclei (%) | Population Healthy Nuclei (%) | Population Hoechst High Intensity Objects (%) | Population Membrane Permeable-Phenotype (%) | Population Mitochondria Different-Phenotype (%) | Population Mitotic Cells (%) | Population Normal (%) | Population Pyknosed Nuclei (%) | Population Tubulin-Different-Phenotype (%)
CN[C@@H](C)C(=O)N[C@H](C(=O)N1CCC[C@H]1C(=O)Nc1snnc1-c1ccccc1)C1CCCCC1 [GDC-0152] | 38% and 24% | 17% and 26% | 59% and 34% | 6% and 10% | 0% | 13% and 10% | 61% and 75% | 93% and 90% | 22% and 39% | 80% and 65%
CC/C(=C(\c1ccc(O)cc1)c1ccc(OCCN(C)C)cc1)c1ccccc1 [AFIMOXIFENE] | – | 14.55% and 7.74% | 54.55% and 72.76% | 0% | 3.33% and 2.55% | 25.56% and 23.83% | 94.12% and 80.95% | 100% | 30.91% and 19.5% | 54.44% and 66.38%
O=C(O)Cc1ccccc1Nc1c(Cl)cccc1Cl [DICLOFENAC] | 32% and 38% | 14% and 36% | 68% and 46% | 0% and 6% | 0% and 16% | 5% and 8% | 68% and 61% | 99% and 93% | 17% | 24% and 54%
c1ccc2nc(N3CCNCC3)ccc2c1 [QUIPAZINE] | – | 10.34% and 8.29% | 70.94% and 74.63% | 0% | 3.47% and 5.23% | – | 94.74% and 74.29% | 100% | 18.72% and 17.07% | 13.19% and 23.53%

same assay, conditions: 12 h, 10 µM, compound concentration 10 uM

Compound | Total Cell Count
CN[C@@H](C)C(=O)N[C@H](C(=O)N1CCC[C@H]1C(=O)Nc1snnc1-c1ccccc1)C1CCCCC1 [GDC-0152] | 144 and 150
CC/C(=C(\c1ccc(O)cc1)c1ccc(OCCN(C)C)cc1)c1ccccc1 [AFIMOXIFENE] | 165 and 323
c1ccc2nc(N3CCNCC3)ccc2c1 [QUIPAZINE] | 203 and 205

same assay, conditions: 24 h, 1 µM, compound concentration 1 uM

Compound | Population Apoptotic (%) | Population Fragmented Nuclei (%) | Population Healthy Nuclei (%) | Population Hoechst High Intensity Objects (%) | Population Membrane Permeable-Phenotype (%) | Population Mitochondria Different-Phenotype (%) | Population Mitotic Cells (%) | Population Normal (%) | Population Pyknosed Nuclei (%) | Population Tubulin-Different-Phenotype (%)
CN[C@@H](C)C(=O)N[C@H](C(=O)N1CCC[C@H]1C(=O)Nc1snnc1-c1ccccc1)C1CCCCC1 [GDC-0152] | 60% and 37% | 20% and 22% | 63% and 55% | 2% and 9% | 1% and 2% | 1% and 11% | 40% and 62% | 97% and 90% | 16% and 22% | 30% and 61%
CC/C(=C(\c1ccc(O)cc1)c1ccc(OCCN(C)C)cc1)c1ccccc1 [AFIMOXIFENE] | 8.77% and 18.75% | 10.78% and 8.21% | 64.66% and 83.59% | 0% | 4% and 2.45% | 6.67% and 9.82% | 91.23% and 81.25% | 100% | 24.57% and 8.21% | 18% and 23.31%
O=C(O)Cc1ccccc1Nc1c(Cl)cccc1Cl [DICLOFENAC] | 52% and 35% | 15% and 28% | 66% and 49% | 2% and 3% | 0% and 12% | 4% and 6% | 47% and 64% | 97% and 96% | 17% and 21% | 29% and 50%
c1ccc2nc(N3CCNCC3)ccc2c1 [QUIPAZINE] | 15.79% and 12% | 7.37% and 6.28% | 75.12% and 82.51% | 0% | 4.91% and 2.72% | 6.75% and 7.61% | 84.21% and 88% | 100% | 17.51% and 11.21% | 11.04% and 17.93%

same assay, conditions: 24 h, 1 µM, compound concentration 1 uM

Compound | Total Cell Count
CN[C@@H](C)C(=O)N[C@H](C(=O)N1CCC[C@H]1C(=O)Nc1snnc1-c1ccccc1)C1CCCCC1 [GDC-0152] | 123 and 133
CC/C(=C(\c1ccc(O)cc1)c1ccc(OCCN(C)C)cc1)c1ccccc1 [AFIMOXIFENE] | 232 and 195
c1ccc2nc(N3CCNCC3)ccc2c1 [QUIPAZINE] | 217 and 223

same assay, conditions: 24 h, 10 µM, compound concentration 10 uM

Compound | Population Apoptotic (%) | Population Fragmented Nuclei (%) | Population Healthy Nuclei (%) | Population Hoechst High Intensity Objects (%) | Population Membrane Permeable-Phenotype (%) | Population Mitochondria Different-Phenotype (%) | Population Mitotic Cells (%) | Population Normal (%) | Population Pyknosed Nuclei (%) | Population Tubulin-Different-Phenotype (%)
CN[C@@H](C)C(=O)N[C@H](C(=O)N1CCC[C@H]1C(=O)Nc1snnc1-c1ccccc1)C1CCCCC1 [GDC-0152] | 67% and 41% | 14% and 33% | 58% and 34% | 5% and 8% | 0% and 16% | 21% and 22% | 32% and 58% | 94% and 91% | 26% and 31% | 83% and 68%
CC/C(=C(\c1ccc(O)cc1)c1ccc(OCCN(C)C)cc1)c1ccccc1 [AFIMOXIFENE] | 17.65% and 48.31% | 12.57% | 50.27% and 67.6% | 0% | 3.26% and 2.76% | 29.35% and 27.19% | 82.35% and 51.69% | 100% | 37.16% and 27.73% | 70.65% and 79.72%
O=C(O)Cc1ccccc1Nc1c(Cl)cccc1Cl [DICLOFENAC] | 30% and 50% | 16% and 31% | 68% and 50% | 5% and 2% | 0% and 8% | 5% and 10% | 69% and 50% | 94% and 97% | 15% and 18% | 19% and 55%
c1ccc2nc(N3CCNCC3)ccc2c1 [QUIPAZINE] | 17.65% and 35.71% | 10.5% and 7.62% | 73.97% and 79.82% | 0% | 3.7% and 3.37% | 3.09% and 6.74% | 82.35% and 64.29% | 100% | 15.53% and 12.56% | 16.05% and 25.84%

same assay, conditions: 24 h, 10 µM, compound concentration 10 uM

Compound | Total Cell Count
CN[C@@H](C)C(=O)N[C@H](C(=O)N1CCC[C@H]1C(=O)Nc1snnc1-c1ccccc1)C1CCCCC1 [GDC-0152] | 135 and 157
CC/C(=C(\c1ccc(O)cc1)c1ccc(OCCN(C)C)cc1)c1ccccc1 [AFIMOXIFENE] | 183 and 321
c1ccc2nc(N3CCNCC3)ccc2c1 [QUIPAZINE] | 219 and 223

same assay, conditions: 48 h, 1 µM, compound concentration 1 uM

Compound | Population Apoptotic (%) | Population Fragmented Nuclei (%) | Population Healthy Nuclei (%) | Population Hoechst High Intensity Objects (%) | Population Membrane Permeable-Phenotype (%) | Population Mitotic Cells (%) | Population Normal (%) | Population Pyknosed Nuclei (%) | Population Tubulin-Different-Phenotype (%) | Total Cell Count
CN[C@@H](C)C(=O)N[C@H](C(=O)N1CCC[C@H]1C(=O)Nc1snnc1-c1ccccc1)C1CCCCC1 [GDC-0152] | 47% and 57% | 23% and 38% | 60% and 44% | 1% and 5% | 0% and 2% | 52% and 42% | 98% and 94% | 16% and 17% | 48% and 67% | 132 and 159
CC/C(=C(\c1ccc(O)cc1)c1ccc(OCCN(C)C)cc1)c1ccccc1 [AFIMOXIFENE] | – | 9.52% and 11.27% | 83.67% and 81.69% | 0% | 1.22% and 2.3% | 95% and 73.33% | 100% | 6.8% and 7.04% | 8.94% and 25.86% | 294 and 213
O=C(O)Cc1ccccc1Nc1c(Cl)cccc1Cl [DICLOFENAC] | 85% and 57% | 21% and 36% | 61% and 53% | 3% and 5% | 4% | 15% and 42% | 96% and 94% | 16% and 10% | 24% and 44% | –
c1ccc2nc(N3CCNCC3)ccc2c1 [QUIPAZINE] | 57.14% and 58.33% | 12.6% and 5.91% | 82.06% and 88.64% | 0% | 2.33% and 4.1% | 42.86% and 41.67% | 100% | 5.34% and 5.45% | 4.19% and 11.79% | 262 and 220

same assay, conditions: 48 h, 1 µM, compound concentration 1 uM

Compound | Population Mitochondria Different-Phenotype (%)
CC/C(=C(\c1ccc(O)cc1)c1ccc(OCCN(C)C)cc1)c1ccccc1 [AFIMOXIFENE] | 9.35% and 5.17%
O=C(O)Cc1ccccc1Nc1c(Cl)cccc1Cl [DICLOFENAC] | 4%

same assay, conditions: 48 h, 10 µM, compound concentration 10 uM

Compound | Population Apoptotic (%) | Population Fragmented Nuclei (%) | Population Healthy Nuclei (%) | Population Hoechst High Intensity Objects (%) | Population Membrane Permeable-Phenotype (%) | Population Mitochondria Different-Phenotype (%) | Population Mitotic Cells (%) | Population Normal (%) | Population Pyknosed Nuclei (%) | Population Tubulin-Different-Phenotype (%)
CN[C@@H](C)C(=O)N[C@H](C(=O)N1CCC[C@H]1C(=O)Nc1snnc1-c1ccccc1)C1CCCCC1 [GDC-0152] | 76% and 44% | 23% and 39% | 45% and 42% | 6 | 0% and 19% | 22% and 17% | 23% and 55% | 93 | 31% and 18% | 81% and 88%
CC/C(=C(\c1ccc(O)cc1)c1ccc(OCCN(C)C)cc1)c1ccccc1 [AFIMOXIFENE] | 28.57% and 43.14% | – | 71.37% and 80.49% | 0 | 4.71% | 13.37% and 7.41% | 71.43% and 56.86% | 100 | 8.71% and 13.82% | 49.42% and 76.77%
O=C(O)Cc1ccccc1Nc1c(Cl)cccc1Cl [DICLOFENAC] | 73% and 30% | 22% and 35% | 65% and 50% | 3 | 0% and 4% | 3% and 6% | 26% and 69% | 96 | 12% and 14% | 28% and 53%
c1ccc2nc(N3CCNCC3)ccc2c1 [QUIPAZINE] | 35.71% and 45% | 10.74% and 6.5% | 84.07% and 85.37% | 0 | 1.32% and 4.76% | 6.61% and 0.48% | 64.29% and 55% | 100 | 5.19% and 8.13% | –

same assay, conditions: 48 h, 10 µM, compound concentration 10 uM

Compound | Total Cell Count
CN[C@@H](C)C(=O)N[C@H](C(=O)N1CCC[C@H]1C(=O)Nc1snnc1-c1ccccc1)C1CCCCC1 [GDC-0152] | 145 and 159
CC/C(=C(\c1ccc(O)cc1)c1ccc(OCCN(C)C)cc1)c1ccccc1 [AFIMOXIFENE] | 241 and 369
c1ccc2nc(N3CCNCC3)ccc2c1 [QUIPAZINE] | 270 and 246
